The subject of experiment [1] is HL-60. Description: Antiproliferative activity against human HL60 cells after 24 to 48 hrs by MTT assay. It is filed as functional, cell-based. (Tetrazolium assays rely on reduction of a dye to a coloured formazan, in cell work by metabolically active cells.)
Experiment [2] relates to COLO 205. Description: Antiproliferative activity against human COLO205 cells after 24 to 48 hrs by MTT assay. It counts as functional, cell-based.
In experiment [3] the test system is HCT-116. Description: Antiproliferative activity against human HCT116 cells after 24 to 48 hrs by MTT assay. It is filed as functional, cell-based.
Experiment [4] relates to MCF7. In words: Antiproliferative activity against human MCF7 cells after 24 to 48 hrs by MTT assay. It counts as functional, cell-based.
In experiment [5] the test system is A549. Description: Antiproliferative activity against human A549 cells after 24 to 48 hrs by MTT assay. It is filed as functional, cell-based.
Experiment [6] is described as follows: Antiproliferative activity against human FR2 cells after 24 to 48 hrs by MTT assay. It is filed as cell-based.
Experiment [7] has as its system HL-60. Description: Downregulation of p110gamma protein expression levels in human HL60 cells at 1 uM after 2 hrs by Western blot analysis relative to control. It is filed as functional. The essentials:
(§1)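 HL-60 cells were exposed to test agent at 1 µM for short time intervals, including 2 h. Expression of the p110α, p110β, p110δ and p110γ isoforms was then assessed by western blotting. p110γ blots were also quantified by densitometry at each time point.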
In general terms: A western blot detects proteins with antibodies after separation by electrophoresis.

In experiment [8] the test system is HL-60. In words: Downregulation of p110alpha protein expression levels in human HL60 cells at 1 uM after 2 hrs by Western blot analysis. It counts as functional, cell-based. In outline: as §1
The subject of experiment [9] is HL-60. Description: Downregulation of p110beta protein expression levels in human HL60 cells at 1 uM after 2 hrs by Western blot analysis. It is filed as functional, cell-based. The essentials: as §1
For experiment [10], the system named is HL-60. Description: Downregulation of p110delta protein expression levels in human HL60 cells at 1 uM after 2 hrs by Western blot analysis. It is filed as functional, cell-based. The essentials: as §1
The species entered for experiment [11] is Homo sapiens. In words: Selectivity index, ratio of IC50 for PI3K-delta (unknown origin) to IC50 for PI3K-gamma (unknown origin).
For experiment [12], the target named is Phosphatidylinositol 4,5-bisphosphate 3-kinase catalytic subunit alpha isoform (Homo sapiens, UniProt P42336). Description: Inhibition of PI3K-alpha (unknown origin) by cell free biochemical assay.
In experiment [13] the target is Phosphatidylinositol 4,5-bisphosphate 3-kinase catalytic subunit beta isoform (Homo sapiens, UniProt P42338). In words: Inhibition of PI3K-beta (unknown origin) by cell free biochemical assay.
Experiment [14] deals with Phosphatidylinositol 4,5-bisphosphate 3-kinase catalytic subunit gamma isoform (Homo sapiens, UniProt P48736). Description: Inhibition of PI3K-gamma (unknown origin) by cell free biochemical assay.
The target of experiment [15] is T1, Phosphatidylinositol 4,5-bisphosphate 3-kinase catalytic subunit delta isoform (Homo sapiens, UniProt O00329).
T1 sequence (O00329 whole entry): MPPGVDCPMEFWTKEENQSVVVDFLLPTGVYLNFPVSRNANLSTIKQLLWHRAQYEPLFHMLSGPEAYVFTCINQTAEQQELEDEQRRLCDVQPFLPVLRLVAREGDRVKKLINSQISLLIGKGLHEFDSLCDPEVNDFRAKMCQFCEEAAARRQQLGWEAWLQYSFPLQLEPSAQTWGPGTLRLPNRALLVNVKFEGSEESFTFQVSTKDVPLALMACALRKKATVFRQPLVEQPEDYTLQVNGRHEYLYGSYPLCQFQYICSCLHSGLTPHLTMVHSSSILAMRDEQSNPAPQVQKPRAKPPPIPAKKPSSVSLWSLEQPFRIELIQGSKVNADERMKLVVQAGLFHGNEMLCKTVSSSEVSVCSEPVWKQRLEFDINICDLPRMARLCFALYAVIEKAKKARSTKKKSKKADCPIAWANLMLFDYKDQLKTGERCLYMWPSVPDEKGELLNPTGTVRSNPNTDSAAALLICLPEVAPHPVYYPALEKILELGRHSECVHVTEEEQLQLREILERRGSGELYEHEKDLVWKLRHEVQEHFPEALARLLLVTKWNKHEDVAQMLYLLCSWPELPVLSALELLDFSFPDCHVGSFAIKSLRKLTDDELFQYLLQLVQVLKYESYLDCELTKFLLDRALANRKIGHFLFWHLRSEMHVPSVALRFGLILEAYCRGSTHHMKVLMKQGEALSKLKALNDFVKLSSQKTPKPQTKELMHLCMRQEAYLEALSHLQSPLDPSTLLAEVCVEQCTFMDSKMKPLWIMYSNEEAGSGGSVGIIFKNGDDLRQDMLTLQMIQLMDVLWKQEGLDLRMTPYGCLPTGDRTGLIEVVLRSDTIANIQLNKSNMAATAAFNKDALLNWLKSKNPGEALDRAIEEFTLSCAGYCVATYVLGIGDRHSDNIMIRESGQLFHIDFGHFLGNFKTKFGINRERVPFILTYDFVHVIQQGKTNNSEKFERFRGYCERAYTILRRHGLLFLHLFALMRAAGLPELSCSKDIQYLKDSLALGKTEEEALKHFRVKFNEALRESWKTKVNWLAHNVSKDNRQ
In words: Inhibition of PI3K-delta (unknown origin) by cell free biochemical assay.

Activity calls are given as the source filed them. The calls are words filed in the database; no cut-off is given here. Some results are limits rather than exact numbers.

A word on the IC50: it is the concentration that inhibits the measured activity by half. A low value points to inhibition by little substance.

Sequence of Phosphatidylinositol 4,5-bisphosphate 3-kinase catalytic subunit alpha isoform (P42336 whole entry, canonical isoform): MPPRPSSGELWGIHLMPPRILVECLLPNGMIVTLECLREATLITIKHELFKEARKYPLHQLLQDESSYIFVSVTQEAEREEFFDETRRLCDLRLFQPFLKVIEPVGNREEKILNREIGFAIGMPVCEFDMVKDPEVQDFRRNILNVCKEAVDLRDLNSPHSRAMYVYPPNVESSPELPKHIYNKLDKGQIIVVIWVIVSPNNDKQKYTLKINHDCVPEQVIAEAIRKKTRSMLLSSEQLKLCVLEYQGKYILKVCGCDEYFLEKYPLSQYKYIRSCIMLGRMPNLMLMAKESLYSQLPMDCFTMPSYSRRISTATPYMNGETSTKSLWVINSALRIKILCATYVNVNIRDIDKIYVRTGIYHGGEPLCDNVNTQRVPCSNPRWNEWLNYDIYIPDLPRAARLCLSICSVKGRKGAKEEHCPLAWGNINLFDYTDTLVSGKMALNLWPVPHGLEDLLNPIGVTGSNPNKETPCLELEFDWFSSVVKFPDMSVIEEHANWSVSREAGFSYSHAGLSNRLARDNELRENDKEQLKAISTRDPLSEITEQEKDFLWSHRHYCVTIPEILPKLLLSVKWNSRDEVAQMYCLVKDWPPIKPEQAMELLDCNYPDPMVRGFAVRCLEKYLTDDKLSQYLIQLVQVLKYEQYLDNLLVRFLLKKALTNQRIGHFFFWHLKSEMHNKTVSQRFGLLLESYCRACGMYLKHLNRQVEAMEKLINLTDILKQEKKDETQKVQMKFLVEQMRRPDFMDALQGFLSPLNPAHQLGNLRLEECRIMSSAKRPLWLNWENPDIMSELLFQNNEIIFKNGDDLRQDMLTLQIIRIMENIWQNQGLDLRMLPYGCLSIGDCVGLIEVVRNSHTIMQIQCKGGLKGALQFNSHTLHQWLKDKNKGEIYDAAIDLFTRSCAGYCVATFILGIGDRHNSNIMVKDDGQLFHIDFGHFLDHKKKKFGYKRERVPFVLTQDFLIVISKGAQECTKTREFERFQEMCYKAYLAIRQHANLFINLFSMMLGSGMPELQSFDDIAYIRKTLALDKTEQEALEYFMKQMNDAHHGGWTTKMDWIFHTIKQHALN
Sequence of Phosphatidylinositol 4,5-bisphosphate 3-kinase catalytic subunit beta isoform (P42338 whole entry, canonical isoform): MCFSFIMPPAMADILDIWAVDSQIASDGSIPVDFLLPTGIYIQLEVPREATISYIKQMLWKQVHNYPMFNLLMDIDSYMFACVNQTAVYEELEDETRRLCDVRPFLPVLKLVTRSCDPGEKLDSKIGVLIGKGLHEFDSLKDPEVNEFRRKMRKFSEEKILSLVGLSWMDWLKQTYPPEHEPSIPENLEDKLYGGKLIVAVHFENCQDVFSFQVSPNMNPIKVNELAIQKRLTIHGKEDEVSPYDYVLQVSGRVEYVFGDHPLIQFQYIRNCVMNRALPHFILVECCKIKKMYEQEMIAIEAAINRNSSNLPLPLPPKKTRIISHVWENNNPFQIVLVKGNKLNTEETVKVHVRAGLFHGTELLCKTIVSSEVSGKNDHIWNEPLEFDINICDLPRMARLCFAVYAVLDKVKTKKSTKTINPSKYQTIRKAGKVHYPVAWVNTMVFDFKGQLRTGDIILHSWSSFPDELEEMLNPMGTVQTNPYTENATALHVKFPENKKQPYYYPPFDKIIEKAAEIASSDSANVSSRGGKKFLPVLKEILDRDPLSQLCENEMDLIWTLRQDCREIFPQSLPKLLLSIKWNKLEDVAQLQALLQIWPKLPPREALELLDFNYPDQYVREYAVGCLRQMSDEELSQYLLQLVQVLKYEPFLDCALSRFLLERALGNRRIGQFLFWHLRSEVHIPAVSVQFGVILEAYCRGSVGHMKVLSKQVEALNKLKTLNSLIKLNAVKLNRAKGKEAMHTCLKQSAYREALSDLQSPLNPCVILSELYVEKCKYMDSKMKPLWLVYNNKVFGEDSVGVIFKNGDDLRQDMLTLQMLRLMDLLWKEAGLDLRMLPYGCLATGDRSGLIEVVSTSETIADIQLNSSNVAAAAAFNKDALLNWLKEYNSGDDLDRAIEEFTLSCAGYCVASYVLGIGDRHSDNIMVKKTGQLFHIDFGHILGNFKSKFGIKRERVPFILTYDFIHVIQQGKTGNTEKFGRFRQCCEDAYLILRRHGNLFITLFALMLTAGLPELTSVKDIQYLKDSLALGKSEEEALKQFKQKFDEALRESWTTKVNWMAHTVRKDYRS
Sequence of Phosphatidylinositol 4,5-bisphosphate 3-kinase catalytic subunit gamma isoform (P48736 whole entry, canonical isoform): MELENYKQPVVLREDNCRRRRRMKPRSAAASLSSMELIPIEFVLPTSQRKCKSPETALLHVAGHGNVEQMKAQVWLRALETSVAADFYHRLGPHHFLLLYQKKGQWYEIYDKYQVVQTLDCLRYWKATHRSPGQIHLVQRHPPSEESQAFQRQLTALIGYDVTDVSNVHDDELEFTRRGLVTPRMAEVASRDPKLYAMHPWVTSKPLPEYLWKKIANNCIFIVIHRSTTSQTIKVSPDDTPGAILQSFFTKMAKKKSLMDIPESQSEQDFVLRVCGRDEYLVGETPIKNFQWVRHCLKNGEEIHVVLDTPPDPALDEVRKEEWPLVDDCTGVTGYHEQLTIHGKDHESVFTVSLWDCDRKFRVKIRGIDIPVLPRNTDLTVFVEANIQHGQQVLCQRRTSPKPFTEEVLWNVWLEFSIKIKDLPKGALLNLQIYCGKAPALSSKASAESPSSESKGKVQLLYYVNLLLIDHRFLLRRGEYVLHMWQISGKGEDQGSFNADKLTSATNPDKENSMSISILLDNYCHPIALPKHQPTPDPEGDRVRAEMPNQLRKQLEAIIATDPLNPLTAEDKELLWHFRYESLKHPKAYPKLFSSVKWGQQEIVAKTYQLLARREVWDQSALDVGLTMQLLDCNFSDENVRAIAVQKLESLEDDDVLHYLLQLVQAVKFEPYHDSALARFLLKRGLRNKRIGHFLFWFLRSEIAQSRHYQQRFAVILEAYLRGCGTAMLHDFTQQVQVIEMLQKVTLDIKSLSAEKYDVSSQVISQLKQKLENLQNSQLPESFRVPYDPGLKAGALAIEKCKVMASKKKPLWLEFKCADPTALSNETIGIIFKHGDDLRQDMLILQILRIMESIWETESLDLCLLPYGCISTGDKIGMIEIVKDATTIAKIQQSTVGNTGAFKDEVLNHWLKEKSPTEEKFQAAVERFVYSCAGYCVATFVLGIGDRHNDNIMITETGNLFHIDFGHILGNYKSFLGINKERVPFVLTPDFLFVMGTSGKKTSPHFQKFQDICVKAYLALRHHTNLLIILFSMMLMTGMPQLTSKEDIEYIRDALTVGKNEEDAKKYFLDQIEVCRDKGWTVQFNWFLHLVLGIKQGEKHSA

`Cc1ccccc1-n1c(Cn2cc(-c3ccccc3)nn2)nc2cccc(C)c2c1=O`: the half-maximal inhibitory concentration (IC50) in experiment [1] is 1 µM; in experiment [2] it was more than 10 µM; in experiment [3], more than 10 µM; in experiment [4] it was more than 10 µM; in [5], more than 10 µM; in experiment [6] it was more than 10 µM. The half-maximal inhibitory concentration (IC50) in [12] was found to be 250 µM; in [13], 430 µM; in [14], 1 µM; in [15] it was 5 µM. This molecule also returned an Activity in experiment [7] of more than 50%. Also, the result in [8], in experiment [9] and in [10] was inactive. The Ratio IC50 in experiment [11] was 5.
Take `COc1ccc(-c2cn(Cc3nc4cccc(C)c4c(=O)n3-c3ccccc3C)nn2)c(C)c1`: the 50% inhibitory concentration (IC50) was 1 µM in experiment [1]; more than 10 µM in experiment [2]; more than 10 µM in experiment [3]; more than 10 µM in [4]; more than 10 µM in [5]; more than 10 µM in [6]. The concentration for half-maximal inhibition (IC50) in experiment [12] was found to be 290 µM; in experiment [13] it was 355 µM; in experiment [14] it was 3 µM; in experiment [15], 10 µM. In [7], this molecule registered an Activity of more than 50%. The result in experiment [8], in experiment [9] and in experiment [10] was inactive. Further, the Ratio IC50 in experiment [11] is 3.
As for `Cc1ccccc1-n1c(Cn2cc(-c3ccccc3C(F)(F)F)nn2)nc2cccc(C)c2c1=O`, the IC50 in [1], in [2], in [3], in experiment [4], in [5] and in [6] was more than 10 µM each time.
For `Cc1cc(OCc2cn(Cc3nc4cccc(C)c4c(=O)n3-c3ccccc3C)nn2)ccc1Cl`, the concentration for half-maximal inhibition (IC50) in experiment [1], in experiment [2], in experiment [3], in [4], in [5] and in experiment [6] was more than 10 µM each time.
